# “And” between values parts separate entries of the source, which are not always exact repeats. Equal values may be shown once.
# Legend:
# Assay type in all cases: toxicity, cell-based
# HEK-293T = assay: Multiplex assay against HEK293T; settings: human, number of replicates 2
# Outline: (§1)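 Live cells were stained at seeding with Hoechst33342, BioTracker Green Microtubule Cytoskeleton Dye, MitoTracker Red and Annexin V Alexa Fluor 680. Following compound addition, they were imaged on a CQ1 microscope at 37°C and 5% CO2 and gated by CellPathfinder machine learning into Hoechst high-intensity objects or normal cells, with normal cells split into healthy, pyknosed or fragmented nuclei and pyknosed cells into mitotic or apoptotic. Tubulin, mitochondrial-mass and membrane-permeability phenotypes are per cents of healthy-nucleus cells.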
# Fibroblast = assay: Multiplex assay against human fibroblast; settings: number of replicates 2; outline: as §1
# U2OS = assay: Multiplex assay against U2OS; settings: human, number of replicates 2; outline: as §1
# [1] = 12 h, 1 µM, compound concentration 1 uM
# [2] = 12 h, 10 µM, compound concentration 10 uM
# [3] = 24 h, 1 µM, compound concentration 1 uM
# [4] = 24 h, 10 µM, compound concentration 10 uM
# [5] = 48 h, 1 µM, compound concentration 1 uM
# [6] = 48 h, 10 µM, compound concentration 10 uM
smiles,measurement,setting,value
O=S(=O)(c1ccccc1)N(CC(F)(F)F)c1ccc(C(O)(C(F)(F)F)C(F)(F)F)cc1 [T091317],Population Apoptotic (%),HEK-293T; [1],40% and 48%
same,Population Fragmented Nuclei (%),HEK-293T; [1],4% and 3%
same,Population Healthy Nuclei (%),HEK-293T; [1],83% and 82%
same,Population Hoechst High Intensity Objects (%),HEK-293T; [1],7% and 5%
same,Population Membrane Permeable-Phenotype (%),HEK-293T; [1],3% and 4%
same,Population Mitochondria Different-Phenotype (%),HEK-293T; [1],15% and 22%
same,Population Mitotic Cells (%),HEK-293T; [1],59% and 51%
same,Population Normal (%),HEK-293T; [1],92% and 94%
same,Population Pyknosed Nuclei (%),HEK-293T; [1],11% and 14%
same,Population Tubulin-Different-Phenotype (%),HEK-293T; [1],56%
same,Total Cell Count,HEK-293T; [1],740 and 522
same,Population Apoptotic (%),HEK-293T; [2],57% and 54%
same,Population Fragmented Nuclei (%),HEK-293T; [2],3% and 5%
same,Population Healthy Nuclei (%),HEK-293T; [2],83% and 81%
same,Population Hoechst High Intensity Objects (%),HEK-293T; [2],10% and 15%
same,Population Membrane Permeable-Phenotype (%),HEK-293T; [2],4% and 3%
same,Population Mitochondria Different-Phenotype (%),HEK-293T; [2],49% and 42%
same,Population Mitotic Cells (%),HEK-293T; [2],42% and 45%
same,Population Normal (%),HEK-293T; [2],89% and 84%
same,Population Pyknosed Nuclei (%),HEK-293T; [2],12%
same,Population Tubulin-Different-Phenotype (%),HEK-293T; [2],86% and 81%
same,Total Cell Count,HEK-293T; [2],426 and 429
same,Population Apoptotic (%),HEK-293T; [3],39% and 56%
same,Population Fragmented Nuclei (%),HEK-293T; [3],8% and 4%
same,Population Healthy Nuclei (%),HEK-293T; [3],83% and 85%
same,Population Hoechst High Intensity Objects (%),HEK-293T; [3],8% and 7%
same,Population Membrane Permeable-Phenotype (%),HEK-293T; [3],4%
same,Population Mitochondria Different-Phenotype (%),HEK-293T; [3],5% and 8%
same,Population Mitotic Cells (%),HEK-293T; [3],60% and 43%
same,Population Normal (%),HEK-293T; [3],91% and 92%
same,Population Pyknosed Nuclei (%),HEK-293T; [3],8% and 10%
same,Population Tubulin-Different-Phenotype (%),HEK-293T; [3],36% and 38%
same,Total Cell Count,HEK-293T; [3],1214 and 697
same,Population Apoptotic (%),HEK-293T; [4],44% and 68%
same,Population Fragmented Nuclei (%),HEK-293T; [4],2% and 7%
same,Population Healthy Nuclei (%),HEK-293T; [4],84% and 79%
same,Population Hoechst High Intensity Objects (%),HEK-293T; [4],9% and 18%
same,Population Membrane Permeable-Phenotype (%),HEK-293T; [4],4% and 3%
same,Population Mitochondria Different-Phenotype (%),HEK-293T; [4],53% and 59%
same,Population Mitotic Cells (%),HEK-293T; [4],55% and 31%
same,Population Normal (%),HEK-293T; [4],90% and 81%
same,Population Pyknosed Nuclei (%),HEK-293T; [4],12% and 13%
same,Population Tubulin-Different-Phenotype (%),HEK-293T; [4],87% and 86%
same,Total Cell Count,HEK-293T; [4],385 and 376
same,Population Fragmented Nuclei (%),HEK-293T; [5],15% and 8%
same,Population Healthy Nuclei (%),HEK-293T; [5],80% and 87%
same,Population Hoechst High Intensity Objects (%),HEK-293T; [5],10% and 9%
same,Population Membrane Permeable-Phenotype (%),HEK-293T; [5],6% and 3%
same,Population Mitochondria Different-Phenotype (%),HEK-293T; [5],0% and 2%
same,Population Mitotic Cells (%),HEK-293T; [5],90% and 68%
same,Population Normal (%),HEK-293T; [5],89% and 90%
same,Population Pyknosed Nuclei (%),HEK-293T; [5],3%
same,Population Tubulin-Different-Phenotype (%),HEK-293T; [5],19% and 22%
same,Total Cell Count,HEK-293T; [5],2956 and 1428
same,Population Apoptotic (%),HEK-293T; [6],67% and 74%
same,Population Fragmented Nuclei (%),HEK-293T; [6],7% and 14%
same,Population Healthy Nuclei (%),HEK-293T; [6],78% and 66%
same,Population Hoechst High Intensity Objects (%),HEK-293T; [6],14% and 24%
same,Population Membrane Permeable-Phenotype (%),HEK-293T; [6],4%
same,Population Mitochondria Different-Phenotype (%),HEK-293T; [6],66% and 58%
same,Population Mitotic Cells (%),HEK-293T; [6],32% and 25%
same,Population Normal (%),HEK-293T; [6],85% and 75%
same,Population Pyknosed Nuclei (%),HEK-293T; [6],14% and 19%
same,Population Tubulin-Different-Phenotype (%),HEK-293T; [6],94% and 82%
same,Total Cell Count,HEK-293T; [6],296 and 264
same,Population Apoptotic (%),Fibroblast; [1],45% and 27%
same,Population Fragmented Nuclei (%),Fibroblast; [1],13% and 11%
same,Population Healthy Nuclei (%),Fibroblast; [1],60% and 68%
same,Population Hoechst High Intensity Objects (%),Fibroblast; [1],0%
same,Population Membrane Permeable-Phenotype (%),Fibroblast; [1],8% and 10%
same,Population Mitochondria Different-Phenotype (%),Fibroblast; [1],1%
same,Population Mitotic Cells (%),Fibroblast; [1],54% and 72%
same,Population Normal (%),Fibroblast; [1],100%
same,Population Pyknosed Nuclei (%),Fibroblast; [1],25% and 20%
same,Population Tubulin-Different-Phenotype (%),Fibroblast; [1],28% and 21%
same,Total Cell Count,Fibroblast; [1],135 and 214
same,Population Apoptotic (%),Fibroblast; [2],33% and 30%
same,Population Fragmented Nuclei (%),Fibroblast; [2],14% and 12%
same,Population Healthy Nuclei (%),Fibroblast; [2],58% and 67%
same,Population Hoechst High Intensity Objects (%),Fibroblast; [2],0%
same,Population Membrane Permeable-Phenotype (%),Fibroblast; [2],6% and 8%
same,Population Mitochondria Different-Phenotype (%),Fibroblast; [2],1% and 4%
same,Population Mitotic Cells (%),Fibroblast; [2],66% and 69%
same,Population Normal (%),Fibroblast; [2],99% and 100%
same,Population Pyknosed Nuclei (%),Fibroblast; [2],28% and 19%
same,Population Tubulin-Different-Phenotype (%),Fibroblast; [2],40% and 34%
same,Total Cell Count,Fibroblast; [2],151 and 132
same,Population Apoptotic (%),Fibroblast; [3],50% and 52%
same,Population Fragmented Nuclei (%),Fibroblast; [3],15% and 10%
same,Population Healthy Nuclei (%),Fibroblast; [3],54% and 57%
same,Population Hoechst High Intensity Objects (%),Fibroblast; [3],0%
same,Population Membrane Permeable-Phenotype (%),Fibroblast; [3],7% and 15%
same,Population Mitochondria Different-Phenotype (%),Fibroblast; [3],5% and 0%
same,Population Mitotic Cells (%),Fibroblast; [3],50% and 47%
same,Population Normal (%),Fibroblast; [3],100%
same,Population Pyknosed Nuclei (%),Fibroblast; [3],29% and 31%
same,Population Tubulin-Different-Phenotype (%),Fibroblast; [3],28% and 24%
same,Total Cell Count,Fibroblast; [3],128 and 204
same,Population Apoptotic (%),Fibroblast; [4],63% and 37%
same,Population Fragmented Nuclei (%),Fibroblast; [4],16% and 18%
same,Population Healthy Nuclei (%),Fibroblast; [4],47% and 57%
same,Population Hoechst High Intensity Objects (%),Fibroblast; [4],0%
same,Population Membrane Permeable-Phenotype (%),Fibroblast; [4],8% and 17%
same,Population Mitochondria Different-Phenotype (%),Fibroblast; [4],7% and 4%
same,Population Mitotic Cells (%),Fibroblast; [4],36% and 62%
same,Population Normal (%),Fibroblast; [4],100% and 99%
same,Population Pyknosed Nuclei (%),Fibroblast; [4],35% and 24%
same,Population Tubulin-Different-Phenotype (%),Fibroblast; [4],65% and 56%
same,Total Cell Count,Fibroblast; [4],145 and 143
same,Population Apoptotic (%),Fibroblast; [5],75% and 69%
same,Population Fragmented Nuclei (%),Fibroblast; [5],10% and 13%
same,Population Healthy Nuclei (%),Fibroblast; [5],60% and 54%
same,Population Hoechst High Intensity Objects (%),Fibroblast; [5],0%
same,Population Membrane Permeable-Phenotype (%),Fibroblast; [5],15% and 14%
same,Population Mitochondria Different-Phenotype (%),Fibroblast; [5],0% and 2%
same,Population Mitotic Cells (%),Fibroblast; [5],24% and 30%
same,Population Normal (%),Fibroblast; [5],100% and 99%
same,Population Pyknosed Nuclei (%),Fibroblast; [5],28% and 31%
same,Population Tubulin-Different-Phenotype (%),Fibroblast; [5],32% and 24%
same,Total Cell Count,Fibroblast; [5],128 and 175
same,Population Apoptotic (%),Fibroblast; [6],71% and 78%
same,Population Fragmented Nuclei (%),Fibroblast; [6],25% and 16%
same,Population Healthy Nuclei (%),Fibroblast; [6],46% and 54%
same,Population Hoechst High Intensity Objects (%),Fibroblast; [6],1% and 0%
same,Population Membrane Permeable-Phenotype (%),Fibroblast; [6],16% and 26%
same,Population Mitochondria Different-Phenotype (%),Fibroblast; [6],4%
same,Population Mitotic Cells (%),Fibroblast; [6],28% and 21%
same,Population Normal (%),Fibroblast; [6],98% and 99%
same,Population Pyknosed Nuclei (%),Fibroblast; [6],27% and 28%
same,Population Tubulin-Different-Phenotype (%),Fibroblast; [6],69% and 80%
same,Total Cell Count,Fibroblast; [6],143 and 134
same,Population Apoptotic (%),U2OS; [1],75% and 39%
same,Population Healthy Nuclei (%),U2OS; [1],62% and 82%
same,Population Hoechst High Intensity Objects (%),U2OS; [1],2% and 0%
same,Population Mitochondria Different-Phenotype (%),U2OS; [1],0% and 1%
same,Population Mitotic Cells (%),U2OS; [1],25% and 60%
same,Population Normal (%),U2OS; [1],97% and 100%
same,Population Pyknosed Nuclei (%),U2OS; [1],10% and 12%
same,Population Tubulin-Different-Phenotype (%),U2OS; [1],52% and 81%
same,Population Apoptotic (%),U2OS; [2],66% and 45%
same,Population Healthy Nuclei (%),U2OS; [2],56% and 80%
same,Population Hoechst High Intensity Objects (%),U2OS; [2],0%
same,Population Membrane Permeable-Phenotype (%),U2OS; [2],4% and 5%
same,Population Mitochondria Different-Phenotype (%),U2OS; [2],0% and 2%
same,Population Mitotic Cells (%),U2OS; [2],33% and 54%
same,Population Normal (%),U2OS; [2],100%
same,Population Pyknosed Nuclei (%),U2OS; [2],7% and 13%
same,Population Tubulin-Different-Phenotype (%),U2OS; [2],40% and 41%
same,Population Apoptotic (%),U2OS; [3],100% and 56%
same,Population Healthy Nuclei (%),U2OS; [3],58% and 88%
same,Population Hoechst High Intensity Objects (%),U2OS; [3],3% and 0%
same,Population Mitochondria Different-Phenotype (%),U2OS; [3],8% and 0%
same,Population Normal (%),U2OS; [3],96% and 100%
same,Population Pyknosed Nuclei (%),U2OS; [3],4% and 7%
same,Population Tubulin-Different-Phenotype (%),U2OS; [3],59% and 82%
same,Population Apoptotic (%),U2OS; [4],57% and 52%
same,Population Healthy Nuclei (%),U2OS; [4],65% and 78%
same,Population Hoechst High Intensity Objects (%),U2OS; [4],0%
same,Population Membrane Permeable-Phenotype (%),U2OS; [4],3% and 4%
same,Population Mitochondria Different-Phenotype (%),U2OS; [4],0% and 5%
same,Population Mitotic Cells (%),U2OS; [4],42% and 47%
same,Population Normal (%),U2OS; [4],100%
same,Population Pyknosed Nuclei (%),U2OS; [4],14% and 16%
same,Population Tubulin-Different-Phenotype (%),U2OS; [4],40% and 47%
same,Population Apoptotic (%),U2OS; [5],33% and 36%
same,Population Healthy Nuclei (%),U2OS; [5],65% and 90%
same,Population Hoechst High Intensity Objects (%),U2OS; [5],3% and 0%
same,Population Membrane Permeable-Phenotype (%),U2OS; [5],10% and 1%
same,Population Mitochondria Different-Phenotype (%),U2OS; [5],10% and 0%
same,Population Mitotic Cells (%),U2OS; [5],66% and 63%
same,Population Normal (%),U2OS; [5],96% and 100%
same,Population Pyknosed Nuclei (%),U2OS; [5],9% and 6%
same,Population Tubulin-Different-Phenotype (%),U2OS; [5],72% and 84%
same,Population Apoptotic (%),U2OS; [6],79% and 66%
same,Population Fragmented Nuclei (%),U2OS; [6],5% and 15%
same,Population Healthy Nuclei (%),U2OS; [6],81% and 70%
same,Population Hoechst High Intensity Objects (%),U2OS; [6],0%
same,Population Membrane Permeable-Phenotype (%),U2OS; [6],4% and 2%
same,Population Mitochondria Different-Phenotype (%),U2OS; [6],3% and 2%
same,Population Mitotic Cells (%),U2OS; [6],20% and 33%
same,Population Normal (%),U2OS; [6],100%
same,Population Pyknosed Nuclei (%),U2OS; [6],13%
same,Population Tubulin-Different-Phenotype (%),U2OS; [6],58% and 34%
